The source made the active and inactive calls. The rule behind the calls is not given here.
Columns and labels:
[1] = system: Rattus norvegicus; experiment: AUC (0 to 6 hrs) in Wistar rat assessed as ketorolac release at 0.163 mg/kg, po; type: ADME, organism-based, Plasma; set-up: time < 6 hr, dose 0.163 mg/kg, route oral; conditions: in vivo
In short: (§1)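 Male Wistar rats (200 ± 20 g), single oral dose; killed by decapitation at […], at least three rats per time point, each measured in triplicate. Plasma deproteinized with acetonitrile, centrifuged, organic phase analyzed by C18 HPLC at 313 nm with tolmetine internal standard. Calibration 0.1-100 µg/mL in drug-free matrix. Parameters taken from semilog concentration-time plots.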

[2] = Chemical stability assessed as hydrolysis half life in phosphate buffer at pH 7.4; type: physicochemical
In short: (§2)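 Solutions of 100 µg/mL (ketorolac tris salt at 90.5 µg/mL) held at 37 °C for 24 h in 0.1 N HCl (pH 1), phosphate buffer pH 7.4 or 8.0, or plasma. Samples taken hourly; plasma samples extracted with acetonitrile (1:2) and centrifuged. Remaining ester measured by HPLC diode array at 313 nm. Pseudo-first-order t1/2 from log plots over time; mean ± SEM.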

[3] = system: Mus musculus; experiment: Analgesic activity against acetic acid-induced writhing in Swiss mouse at 0.163 mg/kg, po administered 1 hr before acetic acid challenge measured after 5 mins for 20 mins; type: functional, organism-based; set-up: dose 0.163 mg/kg
In short: (§3)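 Male Swiss mice (20-25 g), fasted overnight, water allowed, six per group. Oral dosing with CMC vehicle given 1 h before ip 0.6% acetic acid or ip magnesium sulfate 120 mg/kg. Abdominal constriction, trunk turning and hind-leg extension counted: for acetic acid over 20 min starting 5 min post-injection, for MgSO4 over 5 min. Mean ± SEM.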

[4] = system: Rattus norvegicus; experiment: Half life in Wistar rat assessed as ketorolac release at 0.163 mg/kg, po; type: ADME, organism-based; set-up: dose 0.163 mg/kg, route oral; conditions: in vivo; in short: as §1
[5] = system: Mus musculus; experiment: Analgesic activity against magnesium sulfate-induced writhing in po dosed Swiss mouse administered 1 hr before magnesium sulfate challenge measured for 5 mins; type: functional, organism-based; in short: as §3
[6] = system: Mus musculus; experiment: Gastrointestinal toxicity in fasted Swiss mouse assessed ulcer index at 0.163 mg/kg, po after 4 hrs; type: organism-based; set-up: dose 0.163 mg/kg, route oral; conditions: in vivo
In short: (§4)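 Male Swiss mice, fasted 16-18 h, n = 6 per group, dosed orally (vehicle 0.5% CMC). Killed 4 h later; stomach opened along greater curvature, rinsed with saline and examined under magnifier. Scoring: irritation 1, lesions 1-3 mm 5, lesions >3 mm 10. Gastric lesion score and ulcer number given as mean ± SEM.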

[7] = system: Rattus norvegicus; experiment: Cmax in Wistar rat assessed as ketorolac release at 0.163 mg/kg, po; type: ADME, organism-based; set-up: dose 0.163 mg/kg, route oral; conditions: in vivo; in short: as §1
[8] = Chemical stability assessed as hydrolysis half life in 0.1N HCl at pH 1; type: physicochemical; in short: as §2
[9] = Stability in rat plasma assessed as half life; type: ADME, cell-free; in short: as §2
[10] = system: Rattus norvegicus; experiment: Tmax in Wistar rat assessed as ketorolac release at 0.163 mg/kg, po; type: ADME, organism-based; set-up: dose 0.163 mg/kg, route oral; conditions: in vivo; in short: as §1
[11] = system: Rattus norvegicus; experiment: AUMC (0 to 6 hrs) in Wistar rat assessed as ketorolac release at 0.163 mg/kg, po; type: ADME, organism-based; set-up: dose 0.163 mg/kg, route oral; conditions: in vivo; in short: as §1
[12] = system: Rattus norvegicus; experiment: Mean residence time in Wistar rat assessed as time required for 63.2% of administered dose to be eliminated as ketorolac at 0.163 mg/kg, po; type: ADME, organism-based; set-up: dose 0.163 mg/kg, route oral; conditions: in vivo; in short: as §1
[13] = Chemical stability assessed as hydrolysis half life in phosphate buffer at pH 8.0; type: physicochemical; in short: as §2
[14] = system: Mus musculus; experiment: Analgesic activity against acetic acid-induced writhing in po dosed Swiss mouse administered 1 hr before acetic acid challenge measured after 5 mins for 20 mins; type: functional, organism-based; in short: as §3
[15] = system: Rattus norvegicus; experiment: Elimination half life in Wistar rat assessed as ketorolac release at 0.163 mg/kg, po; type: ADME, organism-based; set-up: dose 0.163 mg/kg, route oral; conditions: in vivo; in short: as §1
[16] = system: Rattus norvegicus; experiment: Systemic clearance in Wistar rat assessed as ketorolac release at 0.163 mg/kg, po; type: ADME, organism-based; set-up: dose 0.163 mg/kg, route oral; conditions: in vivo; in short: as §1
[17] = Tmax in Wistar rat at 0.1 mg/kg, po; type: ADME, organism-based; set-up: dose 0.1 mg/kg, route oral; conditions: in vivo; in short: as §1
[18] = Cmax in Wistar rat at 0.1 mg/kg, po; type: ADME, organism-based; set-up: dose 0.1 mg/kg, route oral; conditions: in vivo; in short: as §1
[19] = system: Rattus norvegicus; experiment: AUMC (0 to 6 hrs) in Wistar rat at 0.1 mg/kg, po; type: ADME, organism-based; set-up: dose 0.1 mg/kg, route oral; conditions: in vivo; in short: as §1
[20] = Elimination half life in Wistar rat at 0.1 mg/kg, po; type: ADME, organism-based; set-up: dose 0.1 mg/kg, route oral; conditions: in vivo, read-out: beta t1/2 (converted); in short: as §1
[21] = Half life in Wistar rat at 0.1 mg/kg, po; type: ADME, organism-based; set-up: dose 0.1 mg/kg, route oral; conditions: in vivo; in short: as §1
[22] = Systemic clearance in Wistar rat at 0.1 mg/kg, po; type: ADME, organism-based; set-up: dose 0.1 mg/kg, route oral; conditions: in vivo; in short: as §1
[23] = AUC (0 to 6 hrs) in Wistar rat at 0.1 mg/kg, po; type: ADME, organism-based; set-up: time < 6 hr, dose 0.1 mg/kg, route oral; conditions: plasma; in short: as §1
[24] = system: Mus musculus; experiment: Gastrointestinal toxicity in fasted Swiss mouse assessed ulcer index at 0.1 mg/kg, po after 4 hrs; type: organism-based; set-up: dose 0.1 mg/kg, route oral; conditions: in vivo; in short: as §4
[25] = system: Mus musculus; experiment: Antiinflammatory activity in Swiss mouse assessed as reduction in carrageenan-induced hind paw edema at 10 mg/kg, po administered 1 hr before carrageenan challenge measured after 48 hrs; type: functional, organism-based; set-up: dose 10 mg/kg
In short: (§5)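 Male Swiss mice, six per group, dosed orally (CMC vehicle) 1 h before subplantar injection of 50 µL of 1% λ-carrageenan in saline into the right hind paw. Paw volume read by plethysmometer at intervals up to 96 h. Edema taken as volume minus basal volume measured just before injection. Mean ± SEM.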

[26] = Mean residence time in Wistar rat assessed as time required for 63.2% of administered dose to be eliminated at 0.1 mg/kg, po; type: ADME, organism-based; set-up: dose 0.1 mg/kg, route oral; conditions: in vivo; in short: as §1
[27] = system: Mus musculus; experiment: Antiinflammatory activity in Swiss mouse assessed as reduction in carrageenan-induced hind paw edema at 0.1 mg/kg, po administered 1 hr before carrageenan challenge; type: functional, organism-based; set-up: dose 0.1 mg/kg; in short: as §5

O=C(c1ccccc1)c1ccc2n1CC[C@@H]2C(=O)OC[C@H]1OC(O)[C@H](O)[C@@H](O)[C@H]1O (stereo partly drawn)
AUC [1]: 935 ng·h/mL
half-life [2]: > 4 h
Activity [3]: Active
t1/2 [4]: 5.23 h
Activity [5]: Dose-dependent effect
UI [6]: 1
Cmax [7]: 240 ng/mL
half-life [8]: 2.1 h
half-life [9]: 1.5 h
Tmax [10]: 1 h
AUMC [11]: 5600 ng·h/mL
MRT [12]: 4.5 h
half-life [13]: > 4 h
Activity [14]: Dose-dependent effect
beta t1/2 [15]: 2.4 h
CL [16]: 80.36 mL/h

O=C(c1ccccc1)c1ccc2n1CCC2C(=O)O (stereo not drawn) [KETOROLAC]
Tmax [17]: 1 h
Cmax [18]: 400 ng/mL
AUMC [19]: 3300 ng·h/mL
half-life [2]: > 4 h
Activity [5]: Dose-dependent effect
half-life [20]: 1.99 h
half-life [8]: > 4 h
half-life [21]: 1.65 h
half-life [9]: > 4 h
CL/F [22]: 1.57 mL/min
AUC(0-t) at 6 h [23]: 855 ng·h/mL
UI [24]: 10
half-life [13]: > 4 h
Activity [14]: Dose-dependent effect
Activity [25]: Active
MRT [26]: 3.1 h
Activity [27]: inactive

Source: ChEMBL document CHEMBL1136962, “Galactosyl prodrug of ketorolac: synthesis, stability, and pharmacological and pharmacokinetic evaluations” (J Med Chem, 2009)
